High-throughput results from PubChem BioAssay.
Shown are actives, neighbours in structure and some others; about 0.31% of the full set was active somewhere.
S1P3 antag: S1P3 receptor antagonists, primary screen, cell-based; Sphingosine 1-phosphate receptor 3 (Homo sapiens), Q99500; CHO S1P3 NFAT-BLA reporter, FRET fluorescence, antagonist mode; inhibition, % at 4.98 µM; actives 0.27% (n = 170,000);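 active = inhibition above the plate cutoff, the mean inhibition of test wells on that plate plus 3 SD, cut at about 28% in these data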;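 note: cells challenged with S1P at its EC80 of 0.8 µM; blue over green emission ratio from cleaved BLA substrate after 4 h stimulation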
Target sequence (Q99500 whole entry, looked up): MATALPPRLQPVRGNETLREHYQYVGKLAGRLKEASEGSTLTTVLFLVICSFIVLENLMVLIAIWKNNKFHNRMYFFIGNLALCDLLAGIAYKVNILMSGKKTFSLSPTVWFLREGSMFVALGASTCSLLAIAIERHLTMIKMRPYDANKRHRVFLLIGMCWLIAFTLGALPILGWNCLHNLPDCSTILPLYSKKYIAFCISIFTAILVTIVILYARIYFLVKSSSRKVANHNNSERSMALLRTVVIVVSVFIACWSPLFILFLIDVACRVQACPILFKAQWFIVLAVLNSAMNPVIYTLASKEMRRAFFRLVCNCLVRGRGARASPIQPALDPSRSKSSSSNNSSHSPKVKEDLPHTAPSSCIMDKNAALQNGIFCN
Rad51 HR inh: human RAD51 strand exchange inhibitors, primary screen, biochemical, fluorescence; hRad51 DNA strand exchange, fluorescence dequenching; inhibition, % at 10 µM; actives 0.085% (n = 200,000); DNA repair protein RAD51 homolog 1 (Homo sapiens), Q06609;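 active = inhibition above 40% at the single screening dose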
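System: hRad51 filaments on single-stranded DNA; reagent: Fluorescein- and BHQ1-tagged 47-mer duplex; compound dosing: one concentration, 10 µM final; timing: filaments 15 min 37 °C, then compound 30 min; measured by: fluorescein emission 520 nm, excitation 485 nm; benchmarks: per-plate controls and blanks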
Biofilm kill mix: clotrimazole potentiators killing C. albicans biofilm, primary screen, 4-compound mixtures; C. albicans biofilm persisters + clotrimazole, fluorescence viability; primary screen in compound mixtures of four per well; inhibition, % at 7.6 µM; actives 0.02% (n = 120,000); AID 1242, 2008;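 active = inhibition above 30.3% in the primary screen of four-compound pools, then above 30% when the compound was retested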;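 note: compounds exposed to preformed 24 h biofilms for 48 h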
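Test system: C. albicans biofilms. Buffer or medium: RPMI/MOPS medium, pH 7.0. Timing: 48 h compound exposure at 37 °C. Technique: Alamar Blue fluorescence. Evaluation: percent inhibition of biofilm viability.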
Numbers stand for hits; – = inactive; · = not tested or not shown.

SMILES	S1P3 antag	Rad51 HR inh	Biofilm kill mix
CNS(=O)(=O)c1ccc(NC(=O)C(CCSC)NC(N)=O)cc1 (stereo unspecified)	–	–	·
O=C(CCC1CCCCC1)NCc1ccncc1	82	–	·
O=C(/C=C/c1ccco1)Nc1sc2c(c1C(=O)O)CCC2	·	–	·
Cc1nc2scc(-c3cccs3)c2c(=O)n1CC(=O)O	·	115	·
O=C(c1ccc(-c2ccccc2)cc1)N1CCN(c2nc3ccccc3o2)CC1	53	–	–
C=CC#CC[N+]1(CC#Cc2ccccc2)CCOCC1	–	63.9	–
CCn1nnc(NC(=O)c2cccc(-c3cc4ccccc4oc3=O)c2)n1	–	51	·
CCOc1cc(/C=N/NC(N)=O)cc(Br)c1OCC(=O)Nc1cccc2ccccc12	·	122	·
N#Cc1c(/N=C/c2ccc(Br)s2)sc2c1CCC2	·	·	–
O=C(NN1C(=O)c2ccccc2NC1c1ccoc1)c1ccccc1 (stereo unspecified)	–	48	–
Fc1ccc(CNC(=S)NC2CCCCCC2)cc1	–	–	–
Cc1ccc2nc(NC(=O)c3ccc(Cl)s3)sc2c1	–	–	·
Cc1cccc(C(=O)N[C@H](C(=O)Nc2ccc(C)c(S(=O)(=O)N(C)C)c2)C(C)C)c1	–	–	–
COc1ccccc1NC(=S)N1CCN(C(=O)C2CCCO2)CC1 (stereo unspecified)	–	–	–
O=C(CCCN1C(=O)/C(=C\c2cccs2)SC1=S)NNC(=O)c1ccncc1	–	–	–
CC1(C)CC(=O)CC(=Nc2ccc(C(=O)O)cc2)C1	103.2	–	·
C[C@H](CO)NC(=O)[C@H](C)[C@H]1C[C@]1(C)[C@H](NC(=O)OCc1ccccc1)c1ccccc1	–	–	–
CCOC(=O)N1CCC(N(CCN(C)C)C(=S)Nc2cccc(Cl)c2)CC1	–	–	–
COc1cccc(C2C3=C(N=c4s/c(=C\c5ccc(OCC(=O)O)cc5)c(=O)n42)c2ccccc2CC3)c1 (stereo unspecified)	–	·	–
CN(Cc1cccs1)C(=O)c1ccc(S(=O)(=O)NCc2ccco2)cc1	–	44.1	–
COc1ccc(C(=O)N/N=C/c2ccccn2)cc1OC	–	–	–
COc1ccc(-c2cc(C(=O)NCc3cccs3)no2)cc1	–	–	–
CCOC(=O)N1CCC(N(CCN(C)C)C(=S)Nc2cc(Cl)ccc2C)CC1	–	–	–
CCOC(=O)C1CCN(c2ncnc3c2nnn3Cc2ccccc2Cl)CC1	–	55	–
CCOC(=O)/C(=N\Nc1cc(Cl)ccc1Cl)N1CC(C)OC(C)C1 (stereo unspecified)	–	42	–
SMILES	S1P3 antag	Rad51 HR inh	Biofilm kill mix
Cn1cc(C=O)c2ccccc21	–	–	–
O=c1c2[nH]c3ccccc3c2ncn1CCC1=CCCCC1	–	–	·
O=C(Nc1ccccc1-c1ccccc1NC(=O)c1ccco1)c1ccco1	·	–	–
Cc1ccc(-c2nn(Cc3ccccc3)cc2/C=C/C(=O)O)cc1C	·	–	·
CN(C)S(=O)(=O)c1cccc(NC(=O)COC(=O)c2cc(=O)c3ccccc3o2)c1	–	·	–
Cc1ccc(-n2cc(CN3CCN(C(=O)c4ncn[nH]4)CC3)c(-c3ccc(F)cc3)n2)cc1	–	·	–
CCOc1ccc(OCC)c(NC(=O)C2CCN(c3ncccn3)CC2)c1	–	42	·
Cc1ccc(C(=O)Nc2nccc(-c3cccs3)n2)cc1	·	–	·
Cc1cc(/C=N/n2cnnc2)c(C)n1-c1ccc(OCc2ccc(Cl)cc2)cc1	·	–	·
Cc1ccc(-c2nnc(CCC(=O)NCC3C4CC5CC(C4)CC3C5)o2)s1 (stereo unspecified)	–	–	–
Cc1cccc(C2c3[nH]c4ccccc4c3CCN2C(=O)Cc2n[nH]c(C)n2)n1 (stereo unspecified)	–	·	–
Cc1ccc2oc(-c3ccc(NC(=O)CC(C)C)cc3)nc2c1	54	–	·
COc1ccccc1CNC(=O)c1cn(C)c2ccc(S(=O)(=O)N3CCCC3)cc2c1=O	–	–	–
CN(C)C(CNC(=S)Nc1cccc(Cl)c1)c1ccccc1 (stereo unspecified)	–	–	–
COc1ccc(OC)c(NC(=O)c2ccccc2NS(=O)(=O)c2cccc3cccnc23)c1	·	56	·
COc1ccc(NC(=O)c2c(NC(=O)CNCc3ccco3)sc3c2CCC3)c(OC)c1	70	–	·
COc1ccc2c(CC(=O)Nc3ccccc3OC)coc2c1	–	–	–
NC(=O)c1c(NC(=O)c2cccs2)sc2c1CCCCCC2	54	–	·
COc1ccc(CC(=O)Nc2cccc(-c3nnc(-c4cccc(C)c4)o3)c2)cc1OC	85	–	·
Cc1ccc(NC(=O)CCC(=O)NNC(=O)NC2CCCCC2)c(C)c1	–	–	–
COc1ccc(NS(=O)(=O)c2ccc(NC(=O)C(CCSC)NC(N)=O)cc2)cc1 (stereo unspecified)	–	42	–
N#CC1=C(N)Oc2cc3c(cc2C1c1ccc(Cl)cc1)OCO3 (stereo unspecified)	71.8	–	·
COc1ccc(OC)c(NC(=O)c2c(NC(=O)CNCc3ccco3)sc3c2CCC3)c1	–	–	·
N#Cc1c(/N=C/c2cccs2)sc2c1CCCCC2	57	–	·
CC(=O)c1sc(NC(=O)C=C(C)C)nc1C	–	–	·
SMILES	S1P3 antag	Rad51 HR inh	Biofilm kill mix
CCOc1cc(/C=N/NC(N)=O)cc(Br)c1OCC(=O)Nc1ccccc1C	·	–	·
CCC(CC)N=C1NS(=O)(=O)c2cc([N+](=O)[O-])ccc21	–	–	–
C=CCn1c(COc2ccc(OC)cc2)nnc1SCn1nnc2ccccc2c1=O	–	–	–
COCCN1C(=O)/C(=C/c2ccc(N3CCCC3)cc2C)SC1=S	–	–	–
Cc1ncc([N+](=O)[O-])n1CC(=O)N/N=C/c1ccc(F)cc1	–	–	–
CC(=O)c1cc(CN2CCN(C3CCN(C(C)C)CC3)C(CCO)C2)cs1 (stereo unspecified)	–	·	–
COc1ccc(C2=NOC(CNC(=S)N3CCOCC3)C2)cc1 (stereo unspecified)	–	–	–
CCN1CCN(c2ncnc3c2cnn3-c2ccccc2)CC1	90	–	·
O=C(c1ccco1)N1CCN(c2ncnc3c2nnn3Cc2ccccc2Cl)CC1	·	–	–
O=C(C1=C[C@H](c2csc3ccccc23)C[C@H](OCCCCO)O1)N1CCN(Cc2ccc3c(c2)OCO3)CC1	–	–	–
COC(=O)/C(=C\Nc1cccc(Cl)c1C)c1ncc(C(F)(F)F)cc1Cl	·	79.1	·
CCN(CC)S(=O)(=O)c1ccc(NN)nc1	–	–	–
O=C(/C=C/c1ccc(Cl)c([N+](=O)[O-])c1)Nc1ccc(NC(=O)c2ccco2)cc1	–	–	–
CO/N=C/c1ccc(Oc2ccc(C)cc2)nc1	·	–	·
OC(CN1C2=NCCCN2c2ccccc21)c1ccc(Cl)cc1 (stereo unspecified)	82	–	·
CCSc1nnc(NC(=O)CSc2nnc(C)c(=O)n2N)s1	–	·	–
CCn1c(=O)c2cc(C(=O)N3CCCC3)sc2c2ccccc21	57	·	–
CCC(=O)N1c2ccccc2-c2nnc(SC)nc2OC1c1ccc(OC)c(OC)c1 (stereo unspecified)	–	–	·
Cc1cc(NC(=O)c2cc3n(n2)C(C(F)(F)F)CC(c2ccc(Cl)c(Cl)c2)N3)no1 (stereo unspecified)	55	–	·
Nc1c(C(=O)NCc2cccnc2)sc(=S)n1-c1ccccc1	–	–	·
CCOC(=O)C1CCCN(S(=O)(=O)c2ccc(S(N)(=O)=O)cc2)C1 (stereo unspecified)	–	–	–
